Results collected from several papers.
Compare with care: the assays were run in different laboratories.
Organism: Staphylococcus aureus
Observed: microbial growth

| Compound | assay | system | conditions | MIC |
| --- | --- | --- | --- | --- |
| c1ccc(CSc2nc3ccc(-c4ccccc4)cc3cc2CNCCC2CCN(C3CCCC3)CC2)cc1 | broth dilution |  |  | 8 µg/mL |
| CC1(C)S[C@@H]2[C@H](NC(=O)[C@H](N)c3ccc(O)cc3)C(=O)N2[C@H]1C(=O)O | broth dilution | ATCCBAA44 BAA44 |  | 64 µg/mL |
| COc1c(N2C[C@@H]3CCCN[C@@H]3C2)c(F)cc2c(=O)c(C(=O)O)cn(C3CC3)c12 | agar dilution | ATCC29213 |  | 0.5 µg/mL |
| Cc1ccc2[nH]nc(-c3nnc(Nc4ccc(Cl)c(Cl)c4)s3)c2c1 |  | ATCC29213 |  | 97.5 µg/mL |
| CCCCCCC#Cc1cncc(-c2nnc(SCc3ccc([N+](=O)[O-])cc3)n2CCCN)c1 | broth dilution | MRSA |  | 8 µg/mL |
| CCCCCCCCCCCC[N+](C)(C)Cc1ccccc1 |  | MSSA |  | 4 µM |
| CC[C@H]1OC(=O)[C@H](C)[C@@H](O[C@H]2C[C@@](C)(OC)[C@@H](O)[C@H](C)O2)[C@H](C)[C@@H](O[C@@H]2O[C@H](C)C[C@H](N(C)C)[C@H]2O)[C@](C)(O)C[C@@H](C)CN(C)[C@H](C)[C@@H](O)[C@]1(C)O | broth dilution | ATCCBAA44 BAA44 |  | > 64 µg/mL |
| CNC(C)C1CCC(N)C(OC2C(N)CC(N)C(OC3OCC(C)(O)C(NC)C3O)C2O)O1 (centres unmarked) | broth dilution |  |  | 2 µg/mL |
| C[C@H]1COc2c(N3CCN(C)CC3)c(F)cc3c(=O)c(C(=O)O)cn1c23 |  | ATCC29213 MSSA | drug-resistant strain | 0.12 µg/mL |
| CCCCCCCCN=c1ccn(CCCCCCCCCCn2ccc(=NCCCCCCCC)cc2)cc1 |  | ATCC33591 MRSA | drug-resistant strain | 1 µM |
| CN1CCN(CCNCc2cc3cc(Br)ccc3nc2SCc2ccccc2)CC1 | broth dilution |  |  | 16 µg/mL |
| C=C[C@]1(C)C[C@@H](OC(=O)CS[C@@H]2C[C@H]3CC[C@@H](C2)N3C)[C@]2(C)[C@H](C)CC[C@]3(CCC(=O)[C@H]32)[C@@H](C)[C@@H]1O | agar dilution | ATCC43300 |  | 0.0625 µg/mL |
| O=C(O)c1cn(C2CC2)c2cc(N3CCNCC3)c(F)cc2c1=O | broth dilution | ATCC25923 | 16 h | 6.25 µM |
| CN[C@H](CC(C)C)C(=O)N[C@H]1C(=O)N[C@@H](CC(N)=O)C(=O)N[C@H]2C(=O)N[C@H]3C(=O)N[C@H](C(=O)N[C@H](C(=O)O)c4cc(O)cc(O)c4-c4cc3ccc4O)[C@H](O)c3ccc(c(Cl)c3)Oc3cc2cc(c3O[C@@H]2O[C@H](CO)[C@@H](O)[C@H](O)[C@H]2O[C@H]2C[C@](C)(N)[C@H](O)[C@H](C)O2)Oc2ccc(cc2Cl)[C@H]1O | agar dilution | ATCC43300 |  | 2 µg/mL |
| Cc1ccc2[nH]nc(-c3nnc(Nc4cc(Cl)cc(Br)c4)s3)c2c1 |  | ATCC29213 |  | 204 µg/mL |
| CC1(C)S[C@@H]2[C@H](NC(=O)[C@H](N)c3ccccc3)C(=O)N2[C@H]1C(=O)O | agar dilution | ATCC25923 |  | 0.5 µg/mL |
| CCCCCCC#Cc1cncc(-c2nnc(SCc3ccc([N+](=O)[O-])o3)n2CCCN)c1 | broth dilution | ATCC29213 |  | > 64 µg/mL |
| CN1CCN(CCNCc2cc3cc(-c4ccccc4)ccc3nc2SCc2ccccc2)CC1 | broth dilution |  |  | 8 µg/mL |
| CC(=O)C1=NN(c2ccccc2)C(=C(C#N)C(=O)c2ccc(Nc3cnccn3)cc2)S1 | broth dilution | ATCC25923 |  | 50 µg/mL |
| Cc1ccc2[nH]nc(-c3nnc(Nc4ccc(Cl)c(Br)c4)s3)c2c1 |  | ATCC29213 |  | 204 µg/mL |
| N=c1sc(C(=O)c2ccc(Nc3cnccn3)cc2)nn1-c1ccc([N+](=O)[O-])cc1 | broth dilution | ATCC25923 |  | 3.12 µg/mL |
| CC1(C)S[C@@H]2[C@H](NC(=O)[C@H](N)c3ccccc3)C(=O)N2[C@H]1C(=O)O | broth dilution | ATCC25923 | 12 h | 0.13 µg/mL |
| N#CC(C#N)=C1SC(C(=O)c2ccc(Nc3cnccn3)cc2)=NN1c1ccc([N+](=O)[O-])cc1 | broth dilution | ATCC25923 |  | 3.12 µg/mL |
| O=C1/C(=C/c2ccc3ccccc3c2O)NC(=S)N1c1ccccc1 | broth dilution | ATCC6538 |  | 22 µg/mL |
| Cc1cc(Nc2nnc(-c3n[nH]c4ccc(C)cc34)s2)cc([N+](=O)[O-])c1 |  | ATCC29213 |  | 78 µg/mL |
| CN[C@H](CC(C)C)C(=O)N[C@H]1C(=O)N[C@@H](CC(N)=O)C(=O)N[C@H]2C(=O)N[C@H]3C(=O)N[C@H](C(=O)N[C@H](C(=O)O)c4cc(O)cc(O)c4-c4cc3ccc4O)[C@H](O)c3ccc(c(Cl)c3)Oc3cc2cc(c3O[C@@H]2O[C@H](CO)[C@@H](O)[C@H](O)[C@H]2O[C@H]2C[C@](C)(N)[C@H](O)[C@H](C)O2)Oc2ccc(cc2Cl)[C@H]1O | broth dilution | ATCCBAA44 BAA44 |  | 1 µg/mL |
| CN1CCN(CCNCc2cc3ccccc3nc2SCc2ccccc2)CC1 | broth dilution |  |  | 64 µg/mL |
| CC(=O)NC[C@H]1CN(c2ccc(N3CCOCC3)c(F)c2)C(=O)O1 | agar dilution | ATCC29213 |  | 2 µg/mL |
| CCCCCCC#Cc1cncc(-c2nnc(SCc3ccc(Cl)cc3)n2CCCN)c1 | broth dilution | MRSA |  | 4 to 8 µg/mL |
